Data on 23 compounds can be found in ChEMBL document CHEMBL2331135, “New selective carbonic anhydrase IX inhibitors: synthesis and pharmacological evaluation of diarylpyrazole-benzenesulfonamides” (Bioorg Med Chem, 2013).

Calls of active or inactive are those of the source. No cut-off for these calls is given here.

One assay concerns the target Carbonic anhydrase 9 (Homo sapiens, UniProt Q16790). The assay can be described thus: Inhibition of human carbonic anhydrase 9 preincubated for 10 mins by CO2 hydration stopped-flow assay.
Assay [1] relates to MDA-MB-231. The assay can be described thus: Ratio of IC50 for human MDA-MB-231 cells under hypoxic condition to IC50 for human MDA-MB-231 cells under normoxic condition. In kind it is functional.
Assay [2] relates to MDA-MB-231. Put plainly: Potentiation of doxorubicin-induced cytotoxicity against human MDA-MB-231 cells under hypoxic condition at 1 uM after 72 hrs by MTS assay. In kind it is functional, cell-based. Put shortly:
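MDA-MB-231 cells (2×10^3 per well) were seeded in DMEM with 10% FCS, buffered with 22.3 mM bicarbonate, and moved to hypoxia (1% O2, 5% CO2, N2 balance). Cells were then held 72 h at 37 °C under hypoxia. Read-out was MTS, 1 h, A492. IC50 is the doxorubicin concentration giving 50% absorbance reduction. Data come from three independent experiments, six wells each.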

Assay [3] concerns MDA-MB-231. Put plainly: Potentiation of doxorubicin-induced cytotoxicity against human MDA-MB-231 cells under normoxic condition at 1 uM after 72 hrs by MTS assay. In kind it is functional, cell-based.
The subject of assay [4] is MDA-MB-231. The assay can be described thus: Cytotoxicity against human MDA-MB-231 cells after 72 hrs by MTS assay. Conditions: MDA-MB-231, 72 h. Background: Tetrazolium assays rely on reduction of a dye to a coloured formazan, in cell work by metabolically active cells.
For assay [5], the species on record is Homo sapiens. Put plainly: Selectivity ratio of Ki for human carbonic anhydrase 2 to Ki for human carbonic anhydrase 9. In short, it runs like this:
(§1)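 Stopped-flow CO2 hydration assay using 0.2 mM phenol red read at 557 nm, in 10 mM Hepes pH 7.5 with 0.1 M Na2SO4. Substrate was CO2-saturated water at 25 °C. Enzyme and inhibitor were preincubated 10 min at room temperature, testing at least seven inhibitor concentrations, with dilutions going down to 0.01 nM. Ki came from Lineweaver-Burk plots, triplicates averaged. The ratios are hCA I or hCA II Ki divided by hCA IX Ki.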

Assay [6] is filed under the species Homo sapiens. Put plainly: Selectivity ratio of Ki for human carbonic anhydrase 1 to Ki for human carbonic anhydrase 9. Put shortly: as §1
The target in another assay is Carbonic anhydrase 2 (Homo sapiens, UniProt P00918). The assay can be described thus: Inhibition of human carbonic anhydrase 2 preincubated for 10 mins by CO2 hydration stopped-flow assay.
The target in another assay is Carbonic anhydrase 1 (Homo sapiens, UniProt P00915). The assay can be described thus: Inhibition of human carbonic anhydrase 1 preincubated for 10 mins by CO2 hydration stopped-flow assay.
Sequence of Carbonic anhydrase 1 (P00915 whole entry): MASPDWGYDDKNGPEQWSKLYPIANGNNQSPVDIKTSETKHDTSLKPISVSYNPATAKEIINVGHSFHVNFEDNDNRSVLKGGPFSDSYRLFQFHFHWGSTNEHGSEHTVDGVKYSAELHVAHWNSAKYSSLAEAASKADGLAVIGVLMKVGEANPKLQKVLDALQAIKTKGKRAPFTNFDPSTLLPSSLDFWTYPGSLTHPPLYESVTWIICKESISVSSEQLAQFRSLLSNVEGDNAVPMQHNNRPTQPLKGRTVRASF

The Ki is the equilibrium dissociation constant of an inhibitor or competing ligand from its target. A low value points to tighter binding. On Carbonic anhydrase 9, `NS(=O)(=O)c1ccc(-n2nc(CCO)cc2-c2ccccc2)cc1` gave a Ki of 23 nM.

`NS(=O)(=O)c1ccc(-n2nc(CO)cc2-c2ccccc2)cc1` returned a Ki at Carbonic anhydrase 9 of 27 nM.

As to `NS(=O)(=O)c1ccc(-n2nc(CO)cc2-c2ccc3ccccc3c2)cc1`, on Carbonic anhydrase 9, the Ki stood at 17 nM.

In turn, `COc1ccc2cc(-c3nn(-c4ccc(S(N)(=O)=O)cc4)cc3CO)ccc2c1` showed a Ki on Carbonic anhydrase 9 of 48 nM.

As to `NS(=O)(=O)c1ccc(-n2nc(-c3ccc4ccccc4c3)cc2CO)cc1`, affinity on Carbonic anhydrase 9 was put at a Ki of 21 nM.

On Carbonic anhydrase 9, `COc1cccc(-c2cc(CO)nn2-c2ccc(S(N)(=O)=O)cc2)c1` returned an inhibitory constant (Ki) of 26 nM.

`COc1cccc2c1C(=O)c1c(O)c3c(c(O)c1C2=O)C[C@@](O)(C(=O)CO)C[C@@H]3O[C@H]1C[C@H](N)[C@H](O)[C@H](C)O1` [DOXORUBICIN]: in the assay on MDA-MB-231 [1], the “Ratio IC50” value was 3.

`NS(=O)(=O)c1cccc(-n2nc(CO)cc2-c2ccccc2)c1` returned an inhibition constant Ki at Carbonic anhydrase 9 of 31 nM.

The IC50 is the concentration that gives 50% inhibition. Low readings indicate higher potency, high ones lower potency. Take `NS(=O)(=O)c1cccc(-n2nc(CO)cc2-c2ccc3ccccc3c2)c1`: in the assay on MDA-MB-231 [2], the result was Active. In addition, the result in the assay with MDA-MB-231 [3] was inactive. Also, the IC50 with MDA-MB-231 [4] is over 50000 nM. The same compound registered a Ki at Carbonic anhydrase 9 of 19 nM.

The compound `NS(=O)(=O)c1ccc(-n2nc(CO)cc2-c2cccnc2)cc1` displayed a Ki on Carbonic anhydrase 9 of 13 nM.

Regarding `NS(=O)(=O)c1ccc(-n2cc(CO)c(-c3ccccc3)n2)cc1`, the Ki on Carbonic anhydrase 9 was determined as 66 nM.

`NS(=O)(=O)c1ccc(-n2nc(CO)cc2-c2ccc(-c3ccccc3)cc2)cc1`: the inhibition constant (Ki) on Carbonic anhydrase 9 worked out at 27 nM.

On to `COc1ccc2cc(-c3cc(CO)nn3-c3ccc(S(N)(=O)=O)cc3)ccc2c1Br`, for which the Ki at Carbonic anhydrase 9 came out at 30 nM.

As to `NS(=O)(=O)c1ccc(-n2nc(-c3ccccc3)cc2CO)cc1`, the affinity at Carbonic anhydrase 9, expressed as Ki, was 157 nM.

Consider `COc1ccc2cc(-c3cc(CO)nn3-c3ccc(S(N)(=O)=O)cc3)ccc2c1`, for which the outcome with MDA-MB-231 [3] was inactive. In the assay on MDA-MB-231 [4], the IC50 was over 50000 nM. For the same compound, at Carbonic anhydrase 9, affinity was put at a Ki of 19 nM.

For `N#Cc1ccc(-c2cc(CO)nn2-c2ccc(S(N)(=O)=O)cc2)cc1`, on Carbonic anhydrase 9, the inhibition constant Ki came to 27 nM.

With `NS(=O)(=O)c1ccc(-n2cc(CO)c(-c3ccc4ccccc4c3)n2)cc1`, on Carbonic anhydrase 9, the inhibition constant (Ki) turned out to be 49 nM.

`NS(=O)(=O)c1ccc(-n2nc(CO)cc2-c2ccc(Br)cc2)cc1`: the result in the assay on MDA-MB-231 [2] was Active. The result in the assay with MDA-MB-231 [3] was inactive. The compound further displayed an IC50 in the assay on MDA-MB-231 [4] of over 50000 nM. Also, the Ki on Carbonic anhydrase 9 was determined as 15 nM.

In turn, `NS(=O)(=O)c1ccc(-n2nc(CO)cc2-c2cccc3ccccc23)cc1` had a Ki at Carbonic anhydrase 9 of 254 nM.

On to `COc1ccccc1-c1cc(CO)nn1-c1ccc(S(N)(=O)=O)cc1`, for which the Ki at Carbonic anhydrase 9 was 32 nM.

On to `NS(=O)(=O)c1ccc(-n2nc(CO)cc2-c2ccc3c(ccc4ccccc43)c2)cc1`, for which the Ratio Ki in the assay listed under Homo sapiens [5] and in the assay listed under Homo sapiens [6] was over 5 in each case. For the same compound, the Ki on Carbonic anhydrase 9 is 1860 nM; at Carbonic anhydrase 2 it was over 10000 nM; at Carbonic anhydrase 1, over 10000 nM.

With `COc1ccc2cc(-c3cc(CO)nn3-c3cccc(S(N)(=O)=O)c3)ccc2c1`, on Carbonic anhydrase 9, the affinity corresponds to a Ki of 29 nM.

Regarding `Cc1ccc(-c2cc(CO)nn2-c2ccc(S(N)(=O)=O)cc2)cc1`, the results for the Ratio Ki in the assay listed under Homo sapiens [5] and in the assay listed under Homo sapiens [6] were 8 and 69, respectively. The inhibition constant Ki at Carbonic anhydrase 2 is 176 nM; at Carbonic anhydrase 1, 1510 nM.
